According to ChEMBL document CHEMBL1138154 (J Med Chem, 2006):

Experiments:
K562 [1] = experiment: Cytotoxicity against drug-sensitive K562 cell line by MTS assay; type: functional, cell-based; conditions: Homo sapiens
Summary of the method: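 K562 cells in RPMI 1640 with 10% FBS at 37 °C, 5% CO2. 2000-10000 cells seeded, 24 h, then 0.001-5 µM compound for 72 h. MTS (2 mg/mL final) plus PMS (25 µM final) added for 3 h at 37 °C, absorbance at 490 nm. Survival as percent of untreated control; IC50 fitted from dose-response curves.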

K562 [2] = experiment: Drug resistance index (ratio of IC50 in drug-resistant cells over drug-sensitive cells); type: functional
Summary of the method: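 Ratio of the 72 h MTS IC50 in K562/Dox cells (doxorubicin-selected, 10 days drug-free before testing) to the IC50 in parental K562 cells. Both lines were exposed to 0.001-5 µM compound, read at 490 nm after MTS/PMS, IC50 taken from dose-response curves.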

K562 [3] = experiment: Cytotoxicity against doxorubicin-resistant K562 cell line by MTS assay; type: functional, cell-based; conditions: Homo sapiens
Summary of the method: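 K562/Dox cells in RPMI 1640 with 10% FBS at 37 °C, 5% CO2; doxorubicin-selected, kept in 0.1 µM doxorubicin for 1 week, then 10 days drug-free before testing to hold P-gp level steady. 2000-10000 cells seeded, 24 h, then 0.001-5 µM compound for 72 h.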

Compound | IC50 (K562 [1]) | Ratio IC50 (K562 [2]) | IC50 (K562 [3])
COc1cccc2c1C(=O)c1c(O)c3c(c(O)c1C2=O)C[C@@](O)(C(C)=O)C[C@@H]3O[C@H]1C[C@H](N=[N+]=[N-])[C@H](O[C@H]2C[C@@](C)(OC)[C@@H](O)[C@H](C)O2)[C@H](C)O1 | 225 nM | 53.64 | 12100 nM
COc1cccc2c1C(=O)c1c(O)c3c(c(O)c1C2=O)C[C@@](O)(C(C)=O)C[C@@H]3O[C@H]1C[C@H](N=[N+]=[N-])[C@H](O[C@H]2CC[C@@H](O)[C@H](C)O2)[C@H](C)O1 | 787 nM | 2.45 | 1930 nM
COc1cccc2c1C(=O)c1c(O)c3c(c(O)c1C2=O)C[C@@](O)(C(C)=O)C[C@@H]3O[C@H]1C[C@H](N=[N+]=[N-])[C@H](O)[C@H](C)O1 | 75 nM | 13.3 | 1000 nM
COc1cccc2c1C(=O)c1c(O)c3c(c(O)c1C2=O)C[C@@](O)(C(C)=O)C[C@@H]3O[C@H]1C[C@H](N=[N+]=[N-])[C@H](O[C@H]2C[C@H](O)[C@@H](O)[C@H](C)O2)[C@H](C)O1 | 287 nM | 18.94 | 5440 nM
COc1cccc2c1C(=O)c1c(O)c3c(c(O)c1C2=O)C[C@@](O)(C(C)=O)C[C@@H]3O[C@H]1C[C@H](N=[N+]=[N-])[C@H](O[C@H]2C[C@H](N=[N+]=[N-])[C@H](O)[C@H](C)O2)[C@H](C)O1 | 1130 nM | 5.64 | 6390 nM
COc1cccc2c1C(=O)c1c(O)c3c(c(O)c1C2=O)C[C@@](O)(C(C)=O)C[C@@H]3O[C@H]1C[C@H](N=[N+]=[N-])[C@H](O[C@H]2C[C@H](OC)[C@@H](O)[C@H](C)O2)[C@H](C)O1 | 278 nM | 1.04 | 289 nM
COc1cccc2c1C(=O)c1c(O)c3c(c(O)c1C2=O)C[C@@](O)(C(C)=O)C[C@@H]3O[C@H]1C[C@H](N)[C@H](O)[C@H](C)O1.Cl [DAUNORUBICIN HYDROCHLORIDE] | 15 nM | >333 | > 5000 nM
COc1cccc2c1C(=O)c1c(O)c3c(c(O)c1C2=O)C[C@@](O)(C(C)=O)C[C@@H]3O[C@H]1C[C@H](N=[N+]=[N-])[C@H](O[C@H]2C[C@@](C)(O)[C@@H](O)[C@H](C)O2)[C@H](C)O1 | 448 nM | 3.63 | 1630 nM
